Data reported in ChEMBL document CHEMBL2040723, “1,4-dioxane, a suitable scaffold for the development of novel M₃ muscarinic receptor antagonists” (J Med Chem, 2012).
Active and inactive are the calls of the source. The calls are words filed in the database; no cut-off is given here.

How the values were obtained:
[1] = target: T1, Muscarinic acetylcholine receptor M2 (Homo sapiens, UniProt P08172); assay: Displacement of [3H]N-methylscopolamine from human muscarinic M2 receptor expressed in CHO cells after 120 mins by scintillation counting; assay type: cell-based
T1 sequence (P08172 whole entry): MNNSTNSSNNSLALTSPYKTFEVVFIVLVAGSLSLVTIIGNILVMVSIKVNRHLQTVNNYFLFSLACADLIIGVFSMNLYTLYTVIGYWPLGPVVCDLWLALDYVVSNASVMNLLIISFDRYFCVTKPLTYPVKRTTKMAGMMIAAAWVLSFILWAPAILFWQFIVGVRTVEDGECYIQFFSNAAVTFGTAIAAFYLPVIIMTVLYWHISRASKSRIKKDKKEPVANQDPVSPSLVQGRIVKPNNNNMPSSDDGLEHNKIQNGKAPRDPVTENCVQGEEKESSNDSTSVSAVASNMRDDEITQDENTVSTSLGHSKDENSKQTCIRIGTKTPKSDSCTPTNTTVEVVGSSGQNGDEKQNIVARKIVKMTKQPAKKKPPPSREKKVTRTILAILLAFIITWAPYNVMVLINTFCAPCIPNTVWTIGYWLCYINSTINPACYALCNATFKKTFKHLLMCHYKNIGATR

[2] = target: T2, Muscarinic acetylcholine receptor M5 (Homo sapiens, UniProt P08912); assay: Displacement of [3H]N-methylscopolamine from human muscarinic M5 receptor expressed in CHO cells after 120 mins by scintillation counting; assay type: cell-based
T2 sequence (P08912 whole entry): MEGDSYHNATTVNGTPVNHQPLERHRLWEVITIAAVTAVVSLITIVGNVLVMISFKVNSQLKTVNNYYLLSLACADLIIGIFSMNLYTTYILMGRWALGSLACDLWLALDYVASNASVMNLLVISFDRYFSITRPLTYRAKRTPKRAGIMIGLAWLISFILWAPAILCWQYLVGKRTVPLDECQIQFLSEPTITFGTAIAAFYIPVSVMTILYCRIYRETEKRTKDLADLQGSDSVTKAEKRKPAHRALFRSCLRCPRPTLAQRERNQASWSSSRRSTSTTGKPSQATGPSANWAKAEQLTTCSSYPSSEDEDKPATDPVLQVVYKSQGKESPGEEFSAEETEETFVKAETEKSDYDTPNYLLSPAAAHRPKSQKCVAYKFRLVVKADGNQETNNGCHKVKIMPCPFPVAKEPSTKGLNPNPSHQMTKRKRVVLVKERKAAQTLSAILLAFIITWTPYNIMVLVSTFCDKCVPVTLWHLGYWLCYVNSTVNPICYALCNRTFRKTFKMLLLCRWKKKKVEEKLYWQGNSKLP

[3] = Antagonist activity at muscarinic M2 receptor in guinea pig left atrium assessed as dissociation constant after 45 mins; assay type: functional, Cavia porcellus, Cardiac atrium
How it was run: (§1)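 Isolated guinea pig tissues: left atrium (M2), ileum (M3) and lung strips (putative M4). Antagonist dissociation constants were calculated by the Furchgott method and reported as pKB, as mean ± SEM of four to six independent experiments. Agonist reference for the tissue responses was bethanechol.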

Cavia porcellus [4] = species on record: Cavia porcellus; assay: Intrinsic activity at muscarinic M2 receptor in guinea pig left atrium after 45 mins relative to bethanechol; assay type: tissue-based; settings: Cardiac atrium
How it was run: (§2)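 Guinea pig left atrium (M2) and ileum (M3) preparations. Intrinsic activity is the ratio of the compound's maximum response to the maximum response of bethanechol in that tissue. The pD2 is the −log of the agonist concentration giving 50% of the maximum response attainable in the tissue.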

[5] = Antagonist activity at muscarinic M3 receptor in guinea pig ileum assessed as dissociation constant after 45 mins; assay type: functional, Cavia porcellus; how it was run: as §1
Cavia porcellus [6] = species on record: Cavia porcellus; assay: Intrinsic activity at muscarinic M3 receptor in guinea pig ileum after 45 mins relative to bethanechol; assay type: tissue-based; how it was run: as §2
[7] = Antagonist activity at muscarinic M4 receptor in guinea pig lung strips assessed as dissociation constant after 45 mins; assay type: functional, Cavia porcellus; how it was run: as §1
[8] = Antagonist activity at muscarinic M1 receptor in rabbit vas deferens assessed as dissociation constant after 45 mins; assay type: functional, Oryctolagus cuniculus
Rattus norvegicus [9] = assay: Cardiovascular toxicity in anaesthetized Wistar rat assessed as changes in mean arterial pressure at 1 ug/kg, iv; assay type: organism-based, Artery; settings: in vivo, 0.001 mg/kg
Rattus norvegicus [10] = assay: Cardiovascular toxicity in anaesthetized Wistar rat assessed as changes in heart rate at 1 ug/kg, iv; assay type: organism-based; settings: in vivo, 0.001 mg/kg
Rattus norvegicus [11] = assay: Reduction in volume induced contraction of iv dosed anaesthetized Wistar rat urinary bladder assessed as inhibition of AUC peaks from saline baseline; assay type: functional; settings: read-out: ID50 (the source's name)
Rattus norvegicus [12] = assay: Reduction in volume induced contraction of iv dosed anaesthetized Wistar rat urinary bladder assessed as inhibition of VIBC amplitudes relative to untreated control; assay type: functional
[13] = Agonist potency at muscarinic M3 receptor in guinea pig ileum after 45 mins; assay type: functional, Cavia porcellus
How it was run: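 Isolated guinea pig ileum (M3) functional assay. pD2 is the −log of the agonist concentration giving 50% of the maximum response attainable in that tissue. Intrinsic activity is the ratio of the agonist's maximum response to that of bethanechol. Results are mean ± SEM of four to six independent experiments.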

[14] = target: T3, Muscarinic acetylcholine receptor M4 (Homo sapiens, UniProt P08173); assay: Displacement of [3H]N-methylscopolamine from human muscarinic M4 receptor expressed in CHO cells after 120 mins by scintillation counting; assay type: cell-based
T3 sequence (P08173 whole entry): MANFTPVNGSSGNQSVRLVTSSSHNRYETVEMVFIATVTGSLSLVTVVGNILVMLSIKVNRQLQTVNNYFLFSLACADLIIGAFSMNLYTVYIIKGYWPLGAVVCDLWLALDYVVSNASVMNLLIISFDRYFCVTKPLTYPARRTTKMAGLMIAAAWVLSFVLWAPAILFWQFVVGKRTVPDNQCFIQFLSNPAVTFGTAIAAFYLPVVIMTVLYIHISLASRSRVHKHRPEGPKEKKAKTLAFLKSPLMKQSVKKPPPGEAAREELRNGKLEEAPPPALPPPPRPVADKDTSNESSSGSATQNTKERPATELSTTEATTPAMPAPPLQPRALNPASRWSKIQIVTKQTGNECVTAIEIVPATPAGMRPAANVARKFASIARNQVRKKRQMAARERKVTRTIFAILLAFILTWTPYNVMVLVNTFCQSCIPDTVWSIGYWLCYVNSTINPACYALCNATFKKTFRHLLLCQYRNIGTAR

[15] = Agonist potency at muscarinic M2 receptor in guinea pig left atrium after 45 mins; assay type: functional, Cavia porcellus, Cardiac atrium
Cavia porcellus [16] = species on record: Cavia porcellus; assay: Antagonist activity at muscarinic M4 receptor in guinea pig lung strips up to 10 uM after 45 mins; assay type: functional
How it was run: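 Guinea pig lung strips (putative M4) were tested for agonist activity and then for antagonism at concentrations up to 10 μM. Dissociation constants (pKB) were calculated by the Furchgott method from four to six independent experiments.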

Cavia porcellus [17] = species on record: Cavia porcellus

C[N+](C)(C)C[C@H]1COCC(c2ccccc2)(c2ccccc2)O1.[I-]
Ki [1]: 0.00282 µM | Ki [2]: 0.0017 µM | pKb [3]: 7.31 | Intrinsic activity (Cavia porcellus [4]): 0 | pKb [5]: 8.52 | Intrinsic activity (Cavia porcellus [6]): 0 | pKb [7]: 6.7 | pKb [8]: 8.86 | Activity (Rattus norvegicus [9]): -12% | Activity (Rattus norvegicus [10]): 5% | ED50 (Rattus norvegicus [11]): 0.201 mg/kg | Imax (Rattus norvegicus [12]): 96%

C[N+](C)(C)C[C@@H]1COCC(c2ccccc2)(c2ccccc2)O1.[I-]
Ki [1]: 0.0331 µM | Ki [2]: 0.107 µM | pKb [3]: 6.67 | Intrinsic activity (Cavia porcellus [4]): 0 | Intrinsic activity (Cavia porcellus [6]): 0 | pKb [7]: 6.62

CN(C)C[C@H]1COCC(c2ccccc2)(c2ccccc2)O1.O=C(O)C(=O)O
Ki [1]: 0.00977 µM | Ki [2]: 0.00182 µM | pKb [3]: 7.63 | Intrinsic activity (Cavia porcellus [4]): 0 | Intrinsic activity (Cavia porcellus [6]): 0 | pKb [7]: 6.94

CN(C)C[C@@H]1COCC(c2ccccc2)(c2ccccc2)O1.O=C(O)C(=O)O
Ki [1]: 0.0955 µM | Ki [2]: 0.0813 µM | pKb [3]: 7 | Intrinsic activity (Cavia porcellus [4]): 0 | Intrinsic activity (Cavia porcellus [6]): 0

CN(C)C[C@@H]1COC(c2ccccc2)(c2ccccc2)O1.O=C(O)C(=O)O
pKb [3]: 7.11 | pKb [5]: 6.38

C[C@H]1COC[C@@H](C[N+](C)(C)C)O1.[I-]
Intrinsic activity (Cavia porcellus [4]): 1 | pD2 [13]: 7.34 | Intrinsic activity (Cavia porcellus [6]): 1

C[N+](C)(C)CC1COCC(c2ccccc2)(c2ccccc2)O1.[I-] (racemic)
Ki [1]: 0.00575 µM | Ki [2]: 0.00437 µM | pKb [3]: 8.21 | Intrinsic activity (Cavia porcellus [4]): 0 | pKb [5]: 8.34 | Intrinsic activity (Cavia porcellus [6]): 0 | pKb [7]: 7.77

CN(C)CC1COCC(c2ccccc2)(c2ccccc2)O1.O=C(O)C(=O)O (racemic)
Ki [1]: 0.0166 µM | Ki [2]: 0.00537 µM | pKb [3]: 6.95 | Intrinsic activity (Cavia porcellus [4]): 0 | pKb [5]: 8.24 | Intrinsic activity (Cavia porcellus [6]): 0 | pKb [7]: 7.02 | pKb [8]: 7.86 | Activity (Rattus norvegicus [9]): -18% | Activity (Rattus norvegicus [10]): 4% | ED50 (Rattus norvegicus [11]): 0.134 mg/kg | Imax (Rattus norvegicus [12]): 72%

CC[C@H]1COC[C@@H](C[N+](C)(C)C)O1.[I-] (relative stereo)
Ki [1]: 6.31 µM | Ki [14]: 25.1 µM | Ki [2]: 26.3 µM | pD2 [15]: 5.62 | Intrinsic activity (Cavia porcellus [4]): 1 | pD2 [13]: 4.82 | Intrinsic activity (Cavia porcellus [6]): 1 | Activity (Cavia porcellus [16]): inactive | pD2 (Cavia porcellus [17]): inactive

CC[C@@H]1COC[C@@H](C[N+](C)(C)C)O1.[I-] (relative stereo)
Ki [1]: 18.2 µM | Ki [14]: > 100 µM | Ki [2]: > 100 µM | pD2 [15]: 5.45 | Intrinsic activity (Cavia porcellus [4]): 0.7 | pD2 [13]: 5.19 | Intrinsic activity (Cavia porcellus [6]): 1 | Activity (Cavia porcellus [16]): inactive | pD2 (Cavia porcellus [17]): inactive

C[N+](C)(C)C[C@@H]1COC[C@H](c2ccccc2)O1.[I-] (relative stereo)
Ki [14]: 12.3 µM | pKb [3]: 5.56 | Intrinsic activity (Cavia porcellus [4]): 0 | Intrinsic activity (Cavia porcellus [6]): 0 | pKb [7]: 5.24

C[N+](C)(C)C[C@@H]1COC[C@@H](c2ccccc2)O1.[I-] (relative stereo)
Ki [14]: 29.5 µM | pKb [3]: 5.14 | Intrinsic activity (Cavia porcellus [4]): 0 | pKb [5]: <5 | Intrinsic activity (Cavia porcellus [6]): 0 | pKb [7]: <5

C[N+](C)(C)C[C@@H]1COC[C@H](C(c2ccccc2)c2ccccc2)O1 (relative stereo)
Ki [1]: 28.2 µM | Ki [14]: 11.2 µM | Ki [2]: 7.59 µM

C[N+](C)(C)C[C@@H]1COC[C@@H](C(c2ccccc2)c2ccccc2)O1 (relative stereo)
Ki [1]: 79.4 µM | Ki [14]: 17 µM | Ki [2]: 31.6 µM

C[N+]1(C)CCC(OC(=O)C(c2ccccc2)c2ccccc2)CC1.[I-] [4-DAMP]
pKb [3]: 8 | pKb [5]: 9.02 | pKb [7]: 9.4

COc1ccccc1CNCCCCCCNCCCCCCCCNCCCCCCNCc1ccccc1OC [METHOCTRAMINE]
pKb [3]: 7.8 | pKb [5]: 6.3 | pKb [7]: 7.6

CCN(CC)CC#CCOC(=O)C(O)(c1ccccc1)C1CCCCC1 (stereo not given) [OXYBUTYNIN]
Intrinsic activity (Cavia porcellus [4]): 0 | Intrinsic activity (Cavia porcellus [6]): 0 | Activity (Rattus norvegicus [9]): 20% | Activity (Rattus norvegicus [10]): 7% | ED50 (Rattus norvegicus [11]): 0.347 mg/kg | Imax (Rattus norvegicus [12]): 75%
